Measurements taken from ChEMBL document CHEMBL3102816, “Design, synthesis and molecular modeling of novel N-acylhydrazone derivatives as pyruvate dehydrogenase complex E1 inhibitors” (Bioorg Med Chem, 2014).

Assay: Inhibition of Escherichia coli […] expressed in Escherichia coli TB1 using sodium pyruvate as substrate assessed as reduction of 2,6-DCPIP preincubated for 3 mins followed by ThDP addition
How it was run: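 MBP-fused E. coli PDHc-E1 from plasmid pMal-C2X in strain TB1 (LB with 2% glucose, ampicillin, 37 °C to A600 0.6–0.8; 0.5 mM IPTG, 7 h, 25 °C), MBP affinity-purified, Bradford-quantified. Reaction: 50 mM K3PO4 pH 7.2, 2.0 mM pyruvate, 0.8 mM 2,6-DCPIP, enzyme, inhibitor at varied concentrations; 3 min at 37 °C, then ThDP added; DCPIP reduction read at 600 nm.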

Going from `Cc1ncc(Cn2nnc(C(=O)N/N=C/c3ccc(Br)cc3)c2C)c(N)n1` to `Cc1ncc(Cn2nnc(C(=O)N/N=C/c3ccc(O)cc3)c2C)c(N)n1`, the IC50 rises from 1.89 µM to 3.43 µM (1.8-fold). The first is the more potent here.

Going from `Cc1ncc(Cn2nnc(C(=O)N/N=C/c3ccccc3)c2C)c(N)n1` to `Cc1ncc(Cn2nnc(C(=O)N/N=C/c3ccccc3O)c2C)c(N)n1`, the IC50 falls from 110 µM to 11.6 µM (9.5-fold).

Compared with `Cc1ncc(Cn2nnc(C(=O)N/N=C/c3ccc([N+](=O)[O-])cc3)c2C)c(N)n1`, `Cc1ncc(Cn2nnc(C(=O)N/N=C/c3ccc(Cl)cc3)c2C)c(N)n1` is 3.6-fold higher in IC50: 0.65 µM for the first, 2.35 µM for the second.

Compared with `Cc1ncc(Cn2nnc(C(=O)N/N=C/c3ccc(C(F)(F)F)cc3)c2C)c(N)n1`, `Cc1ncc(Cn2nnc(C(=O)N/N=C/c3ccc(F)cc3)c2C)c(N)n1` is 4.2-fold higher in IC50: 1.92 µM for the first, 8 µM for the second.

`Cc1ncc(Cn2nnc(C(=O)N/N=C/c3cccc(O)c3)c2C)c(N)n1` and `Cc1cccc(/C=N/NC(=O)c2nnn(Cc3cnc(C)nc3N)c2C)c1` are within 1.5-fold of each other in IC50: 23.4 µM for the first, 20.9 µM for the second.

Compared with `Cc1ncc(Cn2nnc(C(=O)N/N=C/c3ccccn3)c2C)c(N)n1`, `Cc1ncc(Cn2nnc(C(=O)N/N=C/c3ccccc3Cl)c2C)c(N)n1` is 1.7-fold lower in IC50: 22.8 µM for the first, 13.6 µM for the second.

`Cc1ncc(Cn2nnc(C(=O)N/N=C/c3ccccc3Br)c2C)c(N)n1` and `Cc1ccc(/C=N/NC(=O)c2nnn(Cc3cnc(C)nc3N)c2C)cc1` are within 1.5-fold of each other in IC50: 53.8 µM for the first, 50.3 µM for the second.

Compared with `Cc1ncc(Cn2nnc(C(=O)N/N=C/c3ccc(Cl)c([N+](=O)[O-])c3)c2C)c(N)n1`, `Cc1ncc(Cn2nnc(C(=O)N/N=C/c3ccc4c(c3)OCO4)c2C)c(N)n1` is 8.5-fold higher in IC50: 1.71 µM for the first, 14.5 µM for the second.
